The test system of experiment [1] is Rattus norvegicus. As to the kind of experiment: Blood pressure was measured in spontaneously hypertensive rat after po administration at 4 hr. In kind it is functional. An outline of the steps: (§1)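 Male-unspecified SHR (250-350 g; baseline BP at least 170 mmHg by indirect tail-cuff plethysmography), nonanesthetized, five per group. Single oral dose of 75 mg/kg. Indirect BP and heart rate recorded before dosing and 4, 8 and 24 h after. Group means reported, BP ± SEM.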

Experiment [2] is filed under the species Rattus norvegicus. As to the kind of experiment: Saluretic activity in rats after 5-24 hours, as potassium ion concentration in urine. In kind it is functional. An outline of the steps:
(§2)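 Male Sabra rats (170-200 g), fasted 18 h, dosed orally 50 mg/kg in saline at 25 mL/kg, eight per compound, two per metabolic cage, no food or water. Urine collected 5 and 24 h after dosing and centrifuged. Chloride titrated with Hg(NO3)2/diphenylcarbazone after HNO3 acidification; Na+ and K+ by atomic absorption.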

The species named for experiment [3] is Rattus norvegicus. Kind of experiment: Saluretic activity in rats after 0-5 hours, as sodium ion concentration in urine. In kind it is functional. An outline of the steps: as §2
The species entered for experiment [4] is Rattus norvegicus. As to the kind of experiment: Saluretic activity in rats after 0-5 hours, as chloride ion concentration in urine. In kind it is functional. The essentials: as §2
Experiment [5] relates to Rattus norvegicus. Kind of experiment: The heart rate was measured in spontaneously hypertensive rat after po administration at 8 hr. In kind it is functional. An outline of the steps: as §1
Experiment [6] is filed under the species Rattus norvegicus. Kind of experiment: Compound was tested for antihypertensive activity in rat after 4 hr postdose. In kind it is functional. An outline of the steps:
(§3)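 DOCA/saline hypertensive Sprague-Dawley rats (250-350 g), six per group, given 10 mg/kg doca s.c. daily with saline until systolic BP reached 170 mmHg (usually 3-4 weeks). Oral 25 mg/kg in 5 mL/kg 1% methylcellulose. Systolic BP by tail-cuff before and 1, 4, 24 h after; drop reported as mean ± SD.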

The species named for experiment [7] is Rattus norvegicus. Kind of experiment: Compound was tested for antihypertensive activity in rat after 1 hr postdose. In kind it is functional. The essentials: as §3
For experiment [8], the species on record is Rattus norvegicus. Kind of experiment: Saluretic activity in rats after 0-24 hours, as ratio of Na+/K+ ion concentration in urine. In kind it is functional. The essentials:
as §2

The species named for experiment [9] is Rattus norvegicus. Kind of experiment: Saluretic activity in rats after 5-24 hours, as chloride ion concentration in urine. In kind it is functional. An outline of the steps:
as §2

The species named for experiment [10] is Rattus norvegicus. As to the kind of experiment: Diuretic activity in rats at time intervals of 5-24 hours. In kind it is functional, Urine. The essentials:
(§4)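 Male Sabra rats (170-200 g), starved 18 h, given 50 mg/kg by stomach tube in saline (25 mL/kg load), eight per compound, saline and furosemide controls run alongside. Held two per metabolic cage at 22 °C without food or water. Urine volume measured at 5 and 24 h collections.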

In experiment [11] the test system is Rattus norvegicus. As to the kind of experiment: The heart rate was measured in spontaneously hypertensive rat after po administration at 24 hr. In kind it is functional. The essentials:
as §1

For experiment [12], the species on record is Rattus norvegicus. Kind of experiment: Diuretic activity in rats at time intervals of 0-24 hours. In kind it is functional, Urine. An outline of the steps: as §4
The test system of experiment [13] is Rattus norvegicus. As to the kind of experiment: The heart rate was measured in spontaneous hypertensive rat after po administration at 4 hr. In kind it is functional. The essentials:
as §1

The species entered for experiment [14] is Rattus norvegicus. Kind of experiment: Saluretic activity in rats after 5-24 hours, as sodium ion concentration in urine. In kind it is functional. The essentials: as §2
Experiment [15] is filed under the species Rattus norvegicus. Kind of experiment: Diuretic activity in rats at time intervals of 0-5 hours. In kind it is functional, Urine. An outline of the steps:
as §4

The species entered for experiment [16] is Rattus norvegicus. Kind of experiment: Saluretic activity in rats after 0-24 hours, as potassium ion concentration in urine. In kind it is functional. An outline of the steps: as §2
The species named for experiment [17] is Rattus norvegicus. Kind of experiment: Saluretic activity in rats after 0-5 hours, as potassium ion concentration in urine. In kind it is functional. The essentials: as §2
The species entered for experiment [18] is Rattus norvegicus. As to the kind of experiment: Saluretic activity in rats after 0-24 hours, as chloride ion concentration in urine. In kind it is functional. An outline of the steps: as §2
Experiment [19] has as its system Rattus norvegicus. Kind of experiment: Blood pressure was measured in spontaneously hypertensive rat after po administration at 8 hr. In kind it is functional. The essentials:
as §1

Experiment [20] concerns Rattus norvegicus. Kind of experiment: Blood pressure was measured in spontaneously hypertensive rat after po administration at 24 hr. In kind it is functional. The essentials: as §1
Experiment [21] is filed under the species Rattus norvegicus. Kind of experiment: Saluretic activity in rats after 0-5 hours, as ratio of Na+/K+ ion concentration in urine. In kind it is functional. An outline of the steps: as §2
The species named for experiment [22] is Rattus norvegicus. Kind of experiment: Saluretic activity in rats after 5-24 hours, as ratio of Na+/K+ ion concentration in urine. In kind it is functional. The essentials: as §2
Experiment [23] is filed under the species Rattus norvegicus. Kind of experiment: Saluretic activity in rats after 0-24 hours, as sodium ion concentration in urine. In kind it is functional. An outline of the steps:
as §2

Experiment [24] is filed under the species Rattus norvegicus. Kind of experiment: Compound was tested for antihypertensive activity in rat after 24 hr postdose. In kind it is functional. An outline of the steps:
as §3

The values that follow come from ChEMBL document CHEMBL1123499, “Synthesis, saludiuretic, and antihypertensive activity of 6,7-disubstituted 1(2H)- and 3,4-dihydro-1(2H)-phthalazinones” (1986).

Take `NS(=O)(=O)c1cc2c(=O)n(Cc3ccccc3)ncc2cc1Cl`: the BP in the experiment on Rattus norvegicus [1] was found to be 163.2 mmHg; with Rattus norvegicus [19] it was 149 mmHg; with Rattus norvegicus [20], 170.2 mmHg. The Delta blood pressure in the experiment on Rattus norvegicus [1] is on record as 23.4 mmHg; in the experiment with Rattus norvegicus [19], 40.2 mmHg; in the experiment with Rattus norvegicus [20] it was 14.6 mmHg. In addition, the Saluretic activity in the experiment filed under Rattus norvegicus [2] is on record as 3.36 m equiv kg-1; in the experiment filed under Rattus norvegicus [3], 6.4 m equiv kg-1; in the experiment listed under Rattus norvegicus [4] it was 7.97 m equiv kg-1; in the experiment filed under Rattus norvegicus [9] it was 5.72 m equiv kg-1; in the experiment filed under Rattus norvegicus [14], 5.92 m equiv kg-1; in the experiment listed under Rattus norvegicus [16], 5.3 m equiv kg-1. Further, the results for the Saluretic activity in the experiment listed under Rattus norvegicus [17], in the experiment listed under Rattus norvegicus [18] and in the experiment listed under Rattus norvegicus [23] were 1.94 m equiv kg-1, 13.69 m equiv kg-1 and 12.32 m equiv kg-1, respectively. The Heart rate is 411.6 beats min-1 in the experiment on Rattus norvegicus [5], 402 beats min-1 with Rattus norvegicus [11] and 399.6 beats min-1 with Rattus norvegicus [13]. Moreover, the “Decrease in blood pressure” value in the experiment filed under Rattus norvegicus [6] stood at 36 mmHg; in the experiment filed under Rattus norvegicus [7], 23 mmHg; in the experiment listed under Rattus norvegicus [24] it was 47 mmHg. The figures for the Ratio in the experiment listed under Rattus norvegicus [8], in the experiment listed under Rattus norvegicus [21] and in the experiment listed under Rattus norvegicus [22] were 2.32, 3.29 and 1.78, respectively. The Diuretic activity in the experiment filed under Rattus norvegicus [10] is 4.9 mL; in the experiment listed under Rattus norvegicus [12] it was 10.8 mL; in the experiment filed under Rattus norvegicus [15], 5.9 mL.

Regarding `NS(=O)(=O)c1cc2cnn(Cc3ccccc3)c(=O)c2cc1Cl`, the Saluretic activity amounted to 3.9 m equiv kg-1 in the experiment listed under Rattus norvegicus [2]; 2.5 m equiv kg-1 in the experiment filed under Rattus norvegicus [3]; 2.9 m equiv kg-1 in the experiment filed under Rattus norvegicus [4]; 6 m equiv kg-1 in the experiment listed under Rattus norvegicus [9]; 6.29 m equiv kg-1 in the experiment listed under Rattus norvegicus [14]; 5.74 m equiv kg-1 in the experiment filed under Rattus norvegicus [16]. The Saluretic activity in the experiment listed under Rattus norvegicus [17] worked out at 1.84 m equiv kg-1; in the experiment filed under Rattus norvegicus [18], 8.9 m equiv kg-1; in the experiment listed under Rattus norvegicus [23], 8.79 m equiv kg-1. For the same compound, the “Decrease in blood pressure” value in the experiment filed under Rattus norvegicus [6] is recorded as 54.3 mmHg; in the experiment filed under Rattus norvegicus [7] it was 35.3 mmHg; in the experiment filed under Rattus norvegicus [24], 4.7 mmHg. Further, the Ratio is 1.53 in the experiment listed under Rattus norvegicus [8], 1.36 in the experiment listed under Rattus norvegicus [21] and 1.62 in the experiment filed under Rattus norvegicus [22]. In addition, the results for the Diuretic activity in the experiment filed under Rattus norvegicus [10], in the experiment filed under Rattus norvegicus [12] and in the experiment listed under Rattus norvegicus [15] were 3.6 mL, 6.2 mL and 2.6 mL, respectively.

Consider `NS(=O)(=O)c1cc(C(=O)O)c(NCc2ccco2)cc1Cl` [FUROSEMIDE], for which the Saluretic activity was 4.42 m equiv kg-1 in the experiment listed under Rattus norvegicus [2]; 13.2 m equiv kg-1 in the experiment filed under Rattus norvegicus [3]; 16.2 m equiv kg-1 in the experiment listed under Rattus norvegicus [4]; 1.65 m equiv kg-1 in the experiment filed under Rattus norvegicus [9]; 3.02 m equiv kg-1 in the experiment filed under Rattus norvegicus [14]; 8.78 m equiv kg-1 in the experiment listed under Rattus norvegicus [16]. Further, the Saluretic activity in the experiment listed under Rattus norvegicus [17] is listed as 4.36 m equiv kg-1; in the experiment filed under Rattus norvegicus [18], 17.85 m equiv kg-1; in the experiment listed under Rattus norvegicus [23], 16.22 m equiv kg-1. The results for the “Decrease in blood pressure” value in the experiment listed under Rattus norvegicus [6], in the experiment filed under Rattus norvegicus [7] and in the experiment filed under Rattus norvegicus [24] were 59.2 mmHg, 35.8 mmHg and 5.3 mmHg, respectively. For the same compound, the Ratio in the experiment listed under Rattus norvegicus [8] turned out to be 1.85; in the experiment filed under Rattus norvegicus [21] it was 3.03; in the experiment listed under Rattus norvegicus [22] it was 0.68. In addition, the Diuretic activity was found to be 3 mL in the experiment filed under Rattus norvegicus [10], 22 mL in the experiment listed under Rattus norvegicus [12] and 19.2 mL in the experiment filed under Rattus norvegicus [15].
